Where two headings read alike, the source gives them in different places.
Assays:
MDA-MB-231 = assay: Cell proliferation assay; type: cell-based, human
Procedure, shortened: (§1)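 Mycoplasma-negative, STR-authenticated cells were seeded at 4000−6000/well and kept overnight at 37 °C, 5% CO2. Graded test compound concentrations or solvent control were added to triplicate wells. Adherent lines were read by SRB (OD 510 nm) and suspension lines by MTT (OD 570 nm). IC50 was obtained by nonlinear regression. Results are means ± SD (n ≥ 2).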

PC-3 = assay: Cell proliferation assay; type: cell-based, human
Procedure, shortened: as §1

[1] = 1 h postinjection; cited from earlier work
K562 = assay: Cell proliferation assay; type: cell-based; details: Homo sapiens, K562, read-out: IC50 K562
Procedure, shortened: as §1

K562/ADR = assay: Cell proliferation assay, multidrug-resistant K562/ADR; type: cell-based; details: for IC50: Homo sapiens, K562/Adr, read-out: IC50 K562/ADR; for RF (resistance factor): K562/ADR versus K562
Procedure, shortened: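 K562/ADR cells were derived from parental K562 by stepwise increases in ADR concentration. Proliferation was measured by the SRB (adherent) or MTT (suspension) method: 4000−6000 cells/well seeded overnight at 37 °C, 5% CO2, graded test compound in triplicate wells. IC50 was obtained by nonlinear regression. The resistance factor compares K562/ADR with parental K562. Results are means ± SD (n ≥ 2).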

[2] = read-out: IC50 MDA-MB-231, breast carcinoma, mean ± SD (n ≥ 2)
[3] = read-out: IC50 PC-3, prostate carcinoma, mean ± SD (n ≥ 2)
[4] = Homo sapiens, MDA-MB-231, read-out: IC50 MDA-MB-231
[5] = Homo sapiens, PC-3, read-out: IC50 PC-3

Compound	IC50 (MDA-MB-231; [2])	IC50 (PC-3; [3])	IC50 (K562)	IC50 (K562/ADR)	RF (resistance factor) (K562/ADR)	also measured
3-(1,2-Dicarba-closo-dodecarboranyl)-7-methoxychroman-4-one [Compound 1i]	25.4 ± 7.3 µM	38 ± 2.79 µM	–	–	–	–
3-(1,2-Dicarba-closo-dodecarboranyl)-7-methoxychromane [Compound 1k]	35.3 ± 4.78 µM	35.5 ± 0.98 µM	–	–	–	–
3-(1,2-Dicarba-closo-dodecarboranyl)chromane-4,7-diol [Compound 1l]	17.9 ± 6.09 µM	16.6 ± 1.89 µM	–	–	–	–
7-(Benzyloxy)-3-(1,2-dicarba-closo-dodecarboranyl)-4H-chromen-4-one [Compound 1c]	65.3 ± 5.39 µM	72.4 ± 1.06 µM	–	–	–	–
O=C([O-])CN(CCN(CC(=O)[O-])Cc1cc(CCC(=O)NCCCCCC(=O)NCCCC[C@H](NC(=O)N[C@@H](CCC(=O)O)C(=O)O)C(=O)O)ccc1[O-])Cc1cc(CCC(=O)O)ccc1[O-].[68Ga+3].[OH3+] [^68Ga-PSMA11]	–	–	–	–	–	brain uptake [1]: 0.013 ± 0.004 % ID/g
COc1cccc2c1C(=O)c1c(O)c3c(c(O)c1C2=O)C[C@@](O)(C(=O)CO)C[C@@H]3O[C@H]1C[C@H](N)[C@H](O)[C@H](C)O1 [adriamycin]	–	–	0.0267 ± 0.00082 µM	2.84 ± 1.06 µM	106.35	–
COc1ccc(-c2coc3cc(O)ccc3c2=O)cc1 [formononetin, reference compound]	–	–	–	–	–	IC50 (MDA-MB-231; [4]): > 100 µM; IC50 (PC-3; [5]): > 100 µM
O=c1c(-c2ccc(O)cc2)coc2cc(O)cc(O)c12 [genistein, reference compound]	–	–	–	–	–	IC50 (MDA-MB-231; [4]): 36.9 ± 2.81 µM; IC50 (PC-3; [5]): 29.5 ± 8.74 µM
CC(=O)O[C@H]1C(=O)[C@@]2(C)[C@H]([C@H](OC(=O)c3ccccc3)[C@]3(O)C[C@H](OC(=O)[C@H](O)[C@@H](NC(=O)c4ccccc4)c4ccccc4)C(C)=C1C3(C)C)[C@]1(OC(C)=O)CO[C@@H]1C[C@@H]2O [paclitaxel]	–	–	0.00157 ± 0.0015 µM	> 10 µM	>6000	RF (resistance factor) (K562/ADR; listed as PTX): over 6000
CCC1=C[C@@H]2CN(C1)Cc1c([nH]c3ccccc13)[C@@](C(=O)OC)(c1cc3c(cc1OC)N(C)[C@H]1[C@@](O)(C(=O)OC)[C@H](OC(C)=O)[C@]4(CC)C=CCN5CC[C@]31[C@@H]54)C2 [vinorelbine]	–	–	0.00157 ± 0.00112 µM	0.326 ± 0.0425 µM	230.86	–

From PMC12079591 (ACS Omega, 2025)
